Published values pooled from the literature.
Lines come from different studies, so protocols differ.

COc1ccc(C[C@H](NC(=O)[C@H](C)NC(=O)CN2CCOCC2)C(=O)N[C@@H](Cc2ccccc2)C(=O)C2(C)CO2)cc1 (stereo in doubt) — Tmax (mouse; plasma; oral; 20 mg/kg; single dose): 18 min
NCc1ccc(-c2nn(Cc3ccncc3)c3ccccc23)o1 — Tmax (male CD-1 mouse; plasma; oral; 10 mg/kg): 30 min
CC[C@H](C)[C@H](NC(=O)[C@H](CCC(=O)O)NC(=O)[C@H](CO)NC(=O)[C@@H](NC(=O)[C@@H](N)CO)C(C)C)C(=O)N[C@@H](CCC(N)=O)C(=O)N[C@@H](CC(C)C)C(=O)N[C@@H](CCSC)C(=O)N[C@@H](Cc1cnc[nH]1)C(=O)N[C@@H](CC(N)=O)C(=O)N[C@@H](CC(C)C)C(=O)NCC(=O)N[C@@H](CCCCN)C(=O)N[C@@H](Cc1cnc[nH]1)C(=O)N[C@@H](CC(C)C)C(=O)N[C@@H](CC(N)=O)C(=O)N[C@@H](CO)C(=O)N[C@@H](CCSC)C(=O)N[C@@H](CCC(=O)O)C(=O)N[C@@H](CCCNC(=N)N)C(=O)N[C@H](C(=O)N[C@@H](CCC(=O)O)C(=O)N[C@@H](Cc1c[nH]c2ccccc12)C(=O)N[C@@H](CC(C)C)C(=O)N[C@@H](CCCNC(=N)N)C(=O)N[C@@H](CCCCN)C(=O)N[C@@H](CCCCN)C(=O)N[C@@H](CC(C)C)C(=O)N[C@@H](CCC(N)=O)C(=O)N[C@@H](CC(=O)O)C(=O)N[C@H](C(=O)N[C@@H](Cc1cnc[nH]1)C(=O)N[C@@H](CC(N)=O)C(=O)N[C@@H](Cc1ccccc1)C(N)=O)C(C)C)C(C)C — Tmax (female CD-1 mouse; serum; intravenous; 10 nmol/kg): 1.8 min
OCc1ccc(-c2nn(Cc3ccccc3)c3ccccc23)o1 — Tmax (male CD-1 mouse; plasma; oral; 10 mg/kg): 15 min
Cc1ccc(OCC(=O)N[C@@H](Cc2c[nH]c3ccccc23)C(=O)OC(C)C)cc1 — Tmax (male Sprague-Dawley mouse; plasma; oral; 20 mg/kg): 72 min
COCC(=O)N1CCc2[nH]c3c(Cl)c(Cl)ccc3c2[C@@H]1C — Tmax (C57BL/6 mouse; blood; oral; 20 mg/kg): 25 min
COC1=CC(c2ccc[nH]2)=N/C1=C\c1[nH]c(Cc2ccc(OC(F)(F)F)cc2)cc1Cc1ccc(OC(F)(F)F)cc1 — Tmax (male CD-1 mouse; plasma; oral; 40 mg/kg; single dose): 240 min
OCc1nc2ccc(NCc3ccc(C(F)(F)F)cc3)cc2[nH]1 — Tmax (male BALB/c mouse; plasma; intravenous; 1 mg/kg): 15 min
CCOC(=O)c1c(NC(=O)CNC(C)C)sc2c1CCCCC2 — Tmax (male mouse; plasma; intraperitoneal; 5 mg/kg; single dose): 11.6 min
FC(F)(F)CN1CC(n2cc(Oc3ccn4nc(Cl)cc4n3)cn2)C1 — Tmax (FVB mouse; blood; oral; single dose): 30 min
NCc1ccc(-c2nn(Cc3ccccc3)c3ccccc23)o1 — Tmax (male CD-1 mouse; plasma; intraperitoneal; 30 mg/kg): 30 min
COC1=CC(c2ccc[nH]2)=N/C1=C\c1cc(Cc2ccc(OC(F)(F)F)cc2)c(C)[nH]1.Cl — Tmax (male CD-1 mouse; liver; oral; 40 mg/kg; single dose): 1440 min
NCc1cc2c(cc1F)C(=O)N(C1CCC(=O)NC1=O)C2 (stereo not shown) — Tmax (male CD-1 mouse; plasma; oral; 10 mg/kg): 48 min
Cc1[nH]c(C)c(S(=O)(=O)Nc2ccc(C(F)(F)F)c(Cl)c2)c1C(=O)N1CCC(F)(F)C1 — Tmax (male CD-1 mouse; plasma; intraperitoneal; 40 mg/kg): 60 min
CN(C)C(=O)c1cc2cnc(Nc3ccc(-c4ccc5c(=O)cc(N6CCOCC6)oc5c4)cc3)nc2n1C1CCCC1.Cl — Tmax (BALB/c mouse; plasma; intravenous; 2 mg/kg): 6 min
Cc1ccc(N(c2ccc(NC(=O)CN(C)c3ccccc3N3CCCC3=O)cc2)C(C)C)cc1 — Tmax (male CD-1 mouse; plasma; oral; 20 mg/kg): 40.2 min
